Reference: ChEMBL document CHEMBL1121933 (1982)

What was measured:
Cavia porcellus [1] = species: Cavia porcellus; assay: Relative affinity compared to substance P was measured in guinea pig ileum.; format: functional
In short: (§1)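 Guinea pig ileum (animals 200-400 g, both sexes) from animals killed by stunning and exsanguination. Concentration-response curves built by consecutive additions of drug to the bath.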

Canis familiaris [2] = species: Canis familiaris; assay: Relative affinity compared to substance P was measured in the dog carotid artery.; format: functional, Canis lupus familiaris
Oryctolagus cuniculus [3] = species: Oryctolagus cuniculus; assay: Relative affinity compared to substance P was measured in rabbit mesenteric vein.; format: functional
In short: (§2)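 Rabbit mesenteric vein from rabbits killed by stunning and exsanguination. Concentration-response curves built by consecutive drug additions to the bath fluid.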

Oryctolagus cuniculus [4] = species: Oryctolagus cuniculus; assay: Apparent affinity was measured on the rabbit mesenteric vein.; format: functional; in short: as §2
Canis familiaris [5] = species: Canis familiaris; assay: Intrinsic activity was measured on the dog carotid artery.; format: functional, Canis lupus familiaris
Cavia porcellus [6] = species: Cavia porcellus; assay: Apparent affinity was measured on the guinea pig ileum.; format: functional; in short: as §1
Rattus norvegicus = assay: Relative potency compared substance P - change in blood pressure in anesthetized rat.; format: functional
In short: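 Rats 200-250 g, anesthetized with urethane (1.4 g/kg, sc). Peptides injected into the jugular vein. Blood pressure recorded directly via a cannula in the right carotid artery with a mercury manometer on a kymograph-driven smoked drum.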

Oryctolagus cuniculus [7] = species: Oryctolagus cuniculus; assay: Intrinsic activity was measured on the rabbit mesenteric vein.; format: functional; in short: as §2
Cavia porcellus [8] = species: Cavia porcellus; assay: Intrinsic activity was measured on the guinea pig ileum.; format: functional; in short: as §1
Canis familiaris [9] = species: Canis familiaris; assay: Apparent affinity was measured on the dog carotid artery.; format: functional, Canis lupus familiaris

Work on `CSCC[C@H](NC(=O)[C@H](CC(C)C)NC(=O)CNC(=O)[C@H](Cc1ccccc1)NC(=O)[C@H](CC1CCCCC1)NC(=O)[C@H](CCC(N)=O)NC(=O)[C@H](CCC(N)=O)NC(=O)[C@@H]1CCCN1C(=O)[C@H](CCCCN)NC(=O)[C@@H]1CCCN1C(=O)[C@@H](N)CCCN=C(N)N)C(N)=O` yielded an RA (Cavia porcellus [1]) of 20, an RA (Canis familiaris [2]) of 6.4 and an RA (Oryctolagus cuniculus [3]) of 13.2. For the same compound, the pD2 (Oryctolagus cuniculus [4]) was 6.66, the Alphax10E (Canis familiaris [5]) was 1 and the pD2 (Cavia porcellus [6]) was 8.08. The RP (Rattus norvegicus) was 21, the Alphax10E (Oryctolagus cuniculus [7]) was 0.8 and the Alphax10E (Cavia porcellus [8]) was 1. For the same compound, the pD2 (Canis familiaris [9]) was 8.8.

`CC[C@H](C)[C@H](NC(=O)[C@H](Cc1ccccc1)NC(=O)[C@H](CCC(N)=O)NC(=O)[C@H](CCC(N)=O)NC(=O)[C@@H]1CCCN1C(=O)[C@H](CCCCN)NC(=O)[C@@H]1CCCN1C(=O)[C@@H](N)CCCN=C(N)N)C(=O)NCC(=O)N[C@@H](CC(C)C)C(=O)N[C@@H](CCSC)C(N)=O` gave an RA (Cavia porcellus [1]) of 100, an RA (Oryctolagus cuniculus [3]) of 100 and a pD2 (Oryctolagus cuniculus [4]) of 7.55. It also gave a pD2 (Cavia porcellus [6]) of 8.78, an RP (Rattus norvegicus) of 100 and an Alphax10E (Oryctolagus cuniculus [7]) of 1. For the same compound, the Alphax10E (Cavia porcellus [8]) was 1.

With `CSCC[C@H](NC(=O)[C@H](CC(C)C)NC(=O)CNC(=O)[C@H](CC1CCCCC1)NC(=O)[C@H](Cc1ccccc1)NC(=O)[C@H](CCC(N)=O)NC(=O)[C@H](CCC(N)=O)NC(=O)[C@@H]1CCCN1C(=O)[C@H](CCCCN)NC(=O)[C@@H]1CCCN1C(=O)[C@@H](N)CCCN=C(N)N)C(N)=O` the RA (Cavia porcellus [1]) was 100, the RA (Oryctolagus cuniculus [3]) was 100 and the pD2 (Oryctolagus cuniculus [4]) was 7.55. The pD2 (Cavia porcellus [6]) was 8.78, the RP (Rattus norvegicus) was 100 and the Alphax10E (Oryctolagus cuniculus [7]) was 1. It also gave an Alphax10E (Cavia porcellus [8]) of 1.

With `CSCC[C@H](NC(=O)[C@H](CC(C)C)NC(=O)[C@@H](Cc1ccccc1)NC(=O)[C@@H](CC(C)C)NC(=O)[C@H](Cc1ccccc1)NC(=O)[C@H](CCC(N)=O)NC(=O)[C@H](CCC(N)=O)NC(=O)[C@@H]1CCCN1C(=O)[C@H](CCCCN)NC(=O)[C@@H]1CCCN1C(=O)[C@@H](N)CCCN=C(N)N)C(N)=O` the RA (Cavia porcellus [1]) was 1.2, the RA (Canis familiaris [2]) was 0.8 and the RA (Oryctolagus cuniculus [3]) was less than 0.01. It also gave an Alphax10E (Canis familiaris [5]) of 1, a pD2 (Cavia porcellus [6]) of 6.83 and an RP (Rattus norvegicus) of 1.3. It also gave a pD2 (Canis familiaris [9]) of 7.89.

`CSCC[C@H](NC(=O)[C@H](CC(C)C)NC(=O)CNC(=O)[C@@H](Cc1c[nH]c2ccccc12)NC(=O)[C@H](Cc1ccccc1)NC(=O)[C@H](CCC(N)=O)NC(=O)[C@H](CCC(N)=O)NC(=O)[C@@H]1CCCN1C(=O)[C@H](CCCCN)NC(=O)[C@@H]1CCCN1C(=O)[C@@H](N)CCCN=C(N)N)C(N)=O` gave an RA (Cavia porcellus [1]) of 0.8, an RA (Canis familiaris [2]) of 0.2 and an RA (Oryctolagus cuniculus [3]) of 0.3. It also gave a pD2 (Oryctolagus cuniculus [4]) of 4.92, an Alphax10E (Canis familiaris [5]) of 1 and a pD2 (Cavia porcellus [6]) of 6.68. The RP (Rattus norvegicus) was 0.8, the Alphax10E (Cavia porcellus [8]) was 1 and the pD2 (Canis familiaris [9]) was 7.12.

In the case of `COc1ccc(C[C@H](NC(=O)[C@H](CCC(N)=O)NC(=O)[C@H](CCC(N)=O)NC(=O)[C@@H]2CCCN2C(=O)[C@H](CCCCN)NC(=O)[C@@H]2CCCN2C(=O)[C@@H](N)CCCN=C(N)N)C(=O)N[C@@H](Cc2ccccc2)C(=O)NCC(=O)N[C@@H](CC(C)C)C(=O)N[C@@H](CCSC)C(N)=O)cc1`, the RA (Cavia porcellus [1]) is reported as 31, the RA (Oryctolagus cuniculus [3]) is reported as 20.5 and the pD2 (Oryctolagus cuniculus [4]) is reported as 6.87. For the same compound, the pD2 (Cavia porcellus [6]) was 8.27, the RP (Rattus norvegicus) was 31 and the Alphax10E (Oryctolagus cuniculus [7]) was 0.8. The Alphax10E (Cavia porcellus [8]) was 1.

In the case of `CSCC[C@H](NC(=O)[C@H](CC(C)C)NC(=O)CNC(=O)[C@H](Cc1ccccc1)NC(=O)[C@H](CC(C)C)NC(=O)[C@H](CCC(N)=O)NC(=O)[C@H](CCC(N)=O)NC(=O)[C@@H]1CCCN1C(=O)[C@H](CCCCN)NC(=O)[C@@H]1CCCN1C(=O)[C@@H](N)CCCN=C(N)N)C(N)=O`, the RA (Cavia porcellus [1]) is reported as 2.3, the RA (Canis familiaris [2]) is reported as 0.4 and the RA (Oryctolagus cuniculus [3]) is reported as 1.3. For the same compound, the pD2 (Oryctolagus cuniculus [4]) was 5.66, the Alphax10E (Canis familiaris [5]) was 1 and the pD2 (Cavia porcellus [6]) was 7.15. It also gave an RP (Rattus norvegicus) of 0.8, an Alphax10E (Cavia porcellus [8]) of 1 and a pD2 (Canis familiaris [9]) of 7.64.

`COc1ccc(C[C@H](NC(=O)[C@H](Cc2ccccc2)NC(=O)[C@H](CCC(N)=O)NC(=O)[C@H](CCC(N)=O)NC(=O)[C@@H]2CCCN2C(=O)[C@H](CCCCN)NC(=O)[C@@H]2CCCN2C(=O)[C@@H](N)CCCN=C(N)N)C(=O)NCC(=O)N[C@@H](CC(C)C)C(=O)N[C@@H](CCSC)C(N)=O)cc1` was tested, and the RA (Cavia porcellus [1]) was 100, the RA (Canis familiaris [2]) was 95 and the RA (Oryctolagus cuniculus [3]) was 100. The pD2 (Oryctolagus cuniculus [4]) was 7.55, the Alphax10E (Canis familiaris [5]) was 1 and the pD2 (Cavia porcellus [6]) was 8.78. It also gave an RP (Rattus norvegicus) of 100, an Alphax10E (Oryctolagus cuniculus [7]) of 1 and an Alphax10E (Cavia porcellus [8]) of 1. It also gave a pD2 (Canis familiaris [9]) of 9.98.

In the case of `CSCC[C@H](NC(=O)[C@H](CC(C)C)NC(=O)[C@@H](CC(C)C)NC(=O)[C@H](Cc1ccccc1)NC(=O)[C@H](Cc1ccccc1)NC(=O)[C@H](CCC(N)=O)NC(=O)[C@H](CCC(N)=O)NC(=O)[C@@H]1CCCN1C(=O)[C@H](CCCCN)NC(=O)[C@@H]1CCCN1C(=O)[C@@H](N)CCCN=C(N)N)C(N)=O`, the RA (Cavia porcellus [1]) is reported as 2.7, the RA (Canis familiaris [2]) is reported as 0.3 and the RA (Oryctolagus cuniculus [3]) is reported as 0.4. The pD2 (Oryctolagus cuniculus [4]) was 5.11, the Alphax10E (Canis familiaris [5]) was 1 and the pD2 (Cavia porcellus [6]) was 7.21. For the same compound, the RP (Rattus norvegicus) was 0.7, the Alphax10E (Cavia porcellus [8]) was 1 and the pD2 (Canis familiaris [9]) was 7.49.

Work on `CSCC[C@H](NC(=O)[C@H](CC(C)C)NC(=O)CNC(=O)[C@H](Cc1ccccc1)NC(=O)[C@H](Cc1c[nH]c2ccccc12)NC(=O)[C@H](CCC(N)=O)NC(=O)[C@H](CCC(N)=O)NC(=O)[C@@H]1CCCN1C(=O)[C@H](CCCCN)NC(=O)[C@@H]1CCCN1C(=O)[C@@H](N)CCCN=C(N)N)C(N)=O` yielded an RA (Cavia porcellus [1]) of 39.7, an RA (Canis familiaris [2]) of 37.1 and an RA (Oryctolagus cuniculus [3]) of 10. The pD2 (Oryctolagus cuniculus [4]) was 6.55, the Alphax10E (Canis familiaris [5]) was 1 and the pD2 (Cavia porcellus [6]) was 8.38. The RP (Rattus norvegicus) was 51, the Alphax10E (Cavia porcellus [8]) was 1 and the pD2 (Canis familiaris [9]) was 9.56.

`CSCC[C@H](NC(=O)[C@H](Cc1ccccc1)NC(=O)CNC(=O)[C@@H](C)NC(=O)[C@H](Cc1ccccc1)NC(=O)[C@H](CCC(N)=O)NC(=O)[C@H](CCC(N)=O)NC(=O)[C@@H]1CCCN1C(=O)[C@H](CCCCN)NC(=O)[C@@H]1CCCN1C(=O)[C@@H](N)CCCN=C(N)N)C(N)=O` gave an RA (Cavia porcellus [1]) of less than 0.01, an RA (Canis familiaris [2]) of 1.4 and an RA (Oryctolagus cuniculus [3]) of less than 0.1. For the same compound, the Alphax10E (Canis familiaris [5]) was 1, the pD2 (Cavia porcellus [6]) was 4.73 and the RP (Rattus norvegicus) was 0.09. For the same compound, the pD2 (Canis familiaris [9]) was 8.15.

Compound `CSCC[C@H](NC(=O)[C@H](CC(C)C)NC(=O)CNC(=O)[C@H](Cc1ccccc1)NC(=O)[C@@H](Cc1c[nH]c2ccccc12)NC(=O)[C@H](CCC(N)=O)NC(=O)[C@H](CCC(N)=O)NC(=O)[C@@H]1CCCN1C(=O)[C@H](CCCCN)NC(=O)[C@@H]1CCCN1C(=O)[C@@H](N)CCCN=C(N)N)C(N)=O` has an RA (Cavia porcellus [1]) of 0.2, an RA (Canis familiaris [2]) of 0.2 and an RA (Oryctolagus cuniculus [3]) of less than 0.1. The Alphax10E (Canis familiaris [5]) was 1, the pD2 (Cavia porcellus [6]) was 5.9 and the RP (Rattus norvegicus) was 0.2. For the same compound, the Alphax10E (Cavia porcellus [8]) was 1 and the pD2 (Canis familiaris [9]) was 7.33.

Compound `CSCC[C@H](NC(=O)[C@H](CC(C)C)NC(=O)CNC(=O)[C@H](CC(C)C)NC(=O)[C@H](Cc1ccccc1)NC(=O)[C@H](CCC(N)=O)NC(=O)[C@H](CCC(N)=O)NC(=O)[C@@H]1CCCN1C(=O)[C@H](CCCCN)NC(=O)[C@@H]1CCCN1C(=O)[C@@H](N)CCCN=C(N)N)C(N)=O` has an RA (Cavia porcellus [1]) of 68, an RA (Canis familiaris [2]) of 64 and an RA (Oryctolagus cuniculus [3]) of 23.6. For the same compound, the pD2 (Oryctolagus cuniculus [4]) was 6.92, the Alphax10E (Canis familiaris [5]) was 1 and the pD2 (Cavia porcellus [6]) was 8.61. For the same compound, the RP (Rattus norvegicus) was 70, the Alphax10E (Oryctolagus cuniculus [7]) was 0.8 and the Alphax10E (Cavia porcellus [8]) was 1. The pD2 (Canis familiaris [9]) was 9.81.

H-RPKPQQFGGFM-NH2 was tested, and the RA (Cavia porcellus [1]) was less than 0.1, the RA (Canis familiaris [2]) was 0.2 and the RA (Oryctolagus cuniculus [3]) was less than 0.1. The Alphax10E (Canis familiaris [5]) was 1, the pD2 (Cavia porcellus [6]) was 5.31 and the RP (Rattus norvegicus) was 0.07. The pD2 (Canis familiaris [9]) was 7.33.

Compound H-RPKPQQLLGLM-NH2 has an RA (Cavia porcellus [1]) of less than 0.1, an RA (Canis familiaris [2]) of less than 0.1 and an RA (Oryctolagus cuniculus [3]) of less than 0.01. For the same compound, the Alphax10E (Canis familiaris [5]) was 1, the pD2 (Cavia porcellus [6]) was 5.29 and the RP (Rattus norvegicus) was 0.2. For the same compound, the pD2 (Canis familiaris [9]) was 6.38.
